For orientation: pIC50 means the IC50 on a negative log10 scale, so that one unit is a factor of ten.

pIC50: −log10 of the molar value.

For the test, the system named is Aorta. Description: Vasorelaxation activity in Sprague-Dawley rat aortic assessed as inhibition of phenylephrin-induced contraction. Type of test: functional, tissue-based. In a few lines: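 Endothelium-intact aortic rings from adult male rats (280–320 g) held isometrically at 1.8 g passive tension for 60 min; endothelium confirmed by >98% relaxation to acetylcholine (3 µM). Tonic contraction to phenylephrine (0.3 µM) set as 100%. Compound added cumulatively, 0.01–100 µM, one curve per ring. IC50 taken from percent-relaxation curves; mean ± SE of n independent experiments.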
Turning to `COC1=C[C@@]23CCN(C)[C@@H](Cc4cc(OC)c(OC)cc42)C3=CC1=O`, the pIC50 is 4.54.
With `COc1cc(-c2oc3cc(O)cc(O)c3c(=O)c2O[C@@H]2O[C@H](CO)[C@@H](O)[C@H](O)[C@H]2O)ccc1O`, the pIC50 was 4.63.
For the compound `COc1ccc2c(c1OC)-c1c3c(c(OC)c4c1[C@H](C2)NCC4)OCO3`, the negative logarithm of the IC50 (pIC50) was 4.78.
Take `COC1=C[C@@]23CCN(C)[C@@H](Cc4ccc(OC)c(O)c42)C3=CC1=O`: the pIC50 was 4.48.
To `COc1ccc2c(c1C(=O)O)-c1c3c(c(OC)c4c1[C@H](C2)NCC4)OCO3` [CASSYTHIC ACID] belongs 5.61; to `COc1cc2c(cc1O)C[C@@H]1NCCc3c(OC)c4c(c-2c31)OCO4` [CASSYTHINE], 7.05.
Regarding `COc1cc2c(cc1OC)-c1c3c(cc4c1[C@H](C2)N(C)CC4)OCO3` [DICENTRINE], the pIC50 was 7.10.
As for `COc1cc2c(cc1O)C(=O)c1nccc3c(OC)c4c(c-2c13)OCO4` [ISOFILIFORMINE], the negative-log IC50 (pIC50) was 4.49.
As for `COc1cc(-c2oc3cc(O)cc(O)c3c(=O)c2O[C@@H]2O[C@H](CO[C@@H]3O[C@@H](C)[C@H](O)[C@@H](O)[C@H]3O)[C@@H](O)[C@H](O)[C@H]2O)ccc1O` [NARCISSIN], the pIC50 was 4.77.
As for `CN1CCc2cc3c(c4c2[C@@H]1Cc1cc2c(cc1-4)OCO2)OCO3` [NEOLITSINE], the pIC50 was 6.54.

Values taken from ChEMBL document CHEMBL1144774, “Vasorelaxing alkaloids and flavonoids from Cassytha filiformis” (J Nat Prod, 2008).
